Measured values published in ChEMBL document CHEMBL1132709, “Novel cyclopropapyrroloindole derivative (AT-3510) bearing methoxycarbonyl and trifluoromethyl groups” (J Med Chem, 1999).
Converted amounts (≈) assume the structure as drawn.

Tests used:
Mus musculus [1] = assay: In vivo antitumor activity (3.13 mg/kg) is the measure of tumor growth inhibition of human tumor xenograft HCT116 (colon) implanted sc in mice.; assay type: functional
Summary of the method: (§1)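 Tumor fragments (2–3 mm3) implanted sc into female BALB/cA Jcl-nu mice on day 0; single iv dose given once tumor volume reached about 100 mm3. Read-out is maximum tumor growth inhibition, as percentage versus untreated group.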

[2] = Ratio between max dose within 10% body weight loss and tumor growth inhibition; assay type: functional
Summary of the method: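 Ratio of maximum dose within 10% body weight loss to the dose giving 50% tumor growth inhibition, in sc Colon 26-bearing mice dosed iv.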

Mus musculus [3] = assay: In vivo concentration required to inhibit the Colon 26 murine […] cell growth by 50%; assay type: functional
Mus musculus [4] = assay: In vivo antitumor activity (3.13 mg/kg) is the measure of tumor growth inhibition of human tumor xenograft NUGC-3 (stomach) implanted sc in mice.; assay type: functional; summary of the method: as §1
Mus musculus [5] = assay: In vivo antitumor activity (3.13 mg/kg) is the measure of tumor growth inhibition of human tumor xenograft DLD-1 (colon) implanted sc in mice.; assay type: functional; summary of the method: as §1
Mus musculus [6] = assay: In vivo antitumor activity is the measure of tumor growth inhibition of Colon 26 murine […] cells.; assay type: functional
Summary of the method: (§2)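 Colon 26 cells (10^6/mouse) inoculated sc into male CDF1 mice on day 0; single iv dose on day 7. Tumor growth inhibition expressed as percentage versus untreated group.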

Mus musculus [7] = assay: In vivo antitumor activity (3.13 mg/kg) is the measure of tumor growth inhibition of human tumor xenograft WiDr (colon) implanted sc in mice.; assay type: functional; summary of the method: as §1
HeLa = assay: Concentration required to inhibit the growth of HeLaS3 human uterine cervix carcinoma cells by 50%; assay type: functional, cell-based
Mus musculus [8] = assay: In vivo antitumor activity (1 mg/Kg) is the measure of tumor growth inhibition of colon 26 murine […] cells.; assay type: functional
Summary of the method: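 Colon 26 cells (10^6/mouse) inoculated sc into male CDF1 mice on day 0; drug given iv on day 7. Read-out is percentage tumor growth inhibition versus the untreated group.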

Mus musculus [9] = assay: In vivo antitumor activity (0.0884 mg/Kg) is the measure of tumor growth inhibition of colon 26 murine […] cells.; assay type: functional; summary of the method: as §2
Mus musculus [10] = assay: In vivo concentration required to inhibit the colon 26 murine […] cell growth by 50%; assay type: functional
Mus musculus [11] = assay: In vivo antitumor activity (1 mg/kg) is the measure of tumor growth inhibition of human tumor xenograft WiDr (colon) implanted sc in mice.; assay type: functional
Summary of the method: (§3)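 Tumor fragments (2–3 mm3) implanted sc into female BALB/cA Jcl-nu mice on day 0. A single iv dose was given once tumor volume reached about 100 mm3. Read-out is percentage of maximum tumor growth inhibition versus the untreated group.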

Mus musculus [12] = assay: In vivo antitumor activity (1 mg/kg) is the measure of tumor growth inhibition of human tumor xenograft DLD-1 (colon) implanted sc in mice.; assay type: functional; summary of the method: as §3
Mus musculus [13] = assay: In vivo antitumor activity (1 mg/kg) is the measure of tumor growth inhibition of human tumor xenograft HCT116 (colon) implanted sc in mice.; assay type: functional; summary of the method: as §3
Mus musculus [14] = assay: In vivo antitumor activity (0.716 mg/kg) is the measure of tumor growth inhibition of human tumor xenograft NUGC-3 (stomach) implanted sc in mice.; assay type: functional; summary of the method: as §3

In the case of `COC(=O)c1c(C(F)(F)F)[nH]c2c(OC(=O)N3CCN(C)CC3)cc3c(c12)[C@H](CCl)CN3C(=O)c1cc2cc(NC(=O)c3cc4cccc(OC)c4o3)ccc2[nH]1`, the TGI (Mus musculus [1]) is reported as 90%, the Ratio [2] is reported as 7.6 and the TGI50 (Mus musculus [3]) is reported as 0.265 mg/kg. The TGI (Mus musculus [4]) was 100%, the TGI (Mus musculus [5]) was 83% and the TGI (Mus musculus [6]) was 95%. The TGI (Mus musculus [7]) was 86%.

In the case of `COC(=O)c1c(C(F)(F)F)[nH]c2c(O)cc3c(c12)[C@H](CCl)CN3C(=O)c1cc2cc(-c3cc4ccccc4o3)ccc2[nH]1` (racemic), the IC50 (HeLa) is reported as 3.6 ng/mL (≈ 5.92 nM) and the TGI (Mus musculus [8]) is reported as 84%.

`Cc1c[nH]c2c1[C@@]13C[C@@H]1CN(C(=O)c1cc4cc(NC(=O)c5cc6ccccc6o5)ccc4[nH]1)C3=CC2=O` [ADOZELESIN] gave a Ratio [2] of 2, an IC50 (HeLa) of 0.0364 ng/mL (≈ 0.0724 nM) and a TGI (Mus musculus [9]) of 79%. For the same compound, the TGI50 (Mus musculus [10]) was 0.0444 mg/kg.

In the case of `COC(=O)c1c(C)[nH]c2c(OC(=O)N3CCN(C)CC3)cc3c(c12)[C@H](CBr)CN3C(=O)c1cc2cc(OC)c(OC)c(OC)c2[nH]1` [PIBROZELESIN], the Ratio [2] is reported as 3.4, the TGI (Mus musculus [11]) is reported as 59% and the TGI (Mus musculus [12]) is reported as 65%. The TGI (Mus musculus [13]) was 73% and the TGI (Mus musculus [14]) was 91%.
